The test system of series [1] is HepG2. Briefly: Induction of apoptosis in human HepG2 cells assessed as viable cells at 0.5 uM after 24 hrs by annexin V/propidium iodide staining-based flow cytometry (reference value: 89.8%). In kind it is functional. The following applies: HepG2, 24 h, read-out: Activity. A general note: Flow cytometry measures light scatter and fluorescence of single cells or particles in a stream.

Series [2] deals with HepG2. Briefly: Induction of apoptosis in human HepG2 cells assessed as late apoptotic cells at 0.5 uM after 24 hrs by annexin V/propidium iodide staining-based flow cytometry (reference value: 3.74%). Format: functional.
Series [3] concerns HepG2. Briefly: Induction of apoptosis in human HepG2 cells assessed as early apoptotic cells at 0.5 uM after 24 hrs by annexin V/propidium iodide staining-based flow cytometry (reference value: 0.87%). In kind it is functional.
Series [4] relates to HepG2. Briefly: Induction of apoptosis in human HepG2 cells assessed as early apoptotic cells at 0.2 uM after 24 hrs by annexin V/propidium iodide staining-based flow cytometry (reference value: 0.87%). In kind it is functional.
Series [5] has as its system HUVEC. Briefly: Antivascular activity against HUVEC assessed as aggregation of cells in small clumps at 250 to 500 nM after 8 hrs by Matrigel assay. In kind it is functional, cell-based. Particulars: Homo sapiens. An outline of the steps:
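Wells of prechilled plates coated with Matrigel and solidified 45 min at 37 °C. HUVECs (1 × 10^4) in EBM-2 containing compound (125-500 nM) seeded onto the gel and incubated 8 h at 37 °C. Capillary networks photographed at 100×; tubule numbers and line lengths counted manually.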

Series [6] relates to HepG2. Briefly: Induction of apoptosis in human HepG2 cells assessed as late apoptotic cells at 0.2 uM after 48 hrs by annexin V/propidium iodide staining-based flow cytometry (reference value: 3.74%). Format: functional.
The nature of series [7]: Antiproliferative activity against human A2780S cells after 48 hrs by MTT assay. In kind it is functional, cell-based. The following applies: A2780, 48 h. In a few lines: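 HCT116, HepG2, SMMC-7721, SK-OV-3 and A2780s grown in DMEM; A549 and MCF-7 in RPMI-1640; all with 10% FBS and penicillin/streptomycin at 37 °C, 5% CO2. Log-phase cells at 40,000-50,000 cells/mL treated with graded concentrations for 48 h. MTT 3 h, DMSO solubilization, A570. IC50 from percent growth versus untreated control; mean ± SEM of ≥3 independent dose-response experiments.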
In general terms: Tetrazolium assays rely on reduction of a dye to a coloured formazan, in cell work by metabolically active cells.

Series [8] deals with HCT-116. Briefly: Cell cycle arrest in human HCT116 cells assessed as accumulation at G1 phase at 0.2 uM after 24 hrs by flow cytometry (reference value: 53.98%). In kind it is functional.
Series [9] deals with HCT-116. Briefly: Induction of apoptosis in human HCT116 cells assessed as necrotic cells at 0.2 uM after 24 hrs by annexin V/propidium iodide staining-based flow cytometry (reference value: 3.49%). Format: functional.
Series [10] deals with HUVEC. Briefly: Antimigratory activity against HUVEC at 500 nM after 24 hrs by phase contrast microscopy. Format: functional, cell-based. Particulars: Homo sapiens. An outline of the steps: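 HUVEC monolayers grown overnight in 6-well plates, scratched with pipet tips, washed twice with PBS, then given fresh EBM2 with vehicle or compound. Imaged by phase contrast at 0 and 24 h (100×). Migrated cells counted manually in 3 separate fields; mean ± SD from three fields.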

Series [11] concerns NCI-H1975. Briefly: Antiproliferative activity against human gefitinib-resistant NCI-H1975 cells after 48 hrs by MTT assay. Format: functional, cell-based. Particulars: NCI-H1975, 48 h.
For series [12], the system named is A549. Briefly: Resistance ratio, ratio of IC50 for human taxol-resistant A549 cells to IC50 for human A549 cells. In kind it is functional. An outline of the steps:
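MTT assay: log-phase cells at 40,000-50,000 cells/mL in RPMI-1640 with 10% FBS, exposed to graded concentrations for 48 h, then MTT 3 h, DMSO solubilization, absorbance at 570 nm. IC50 from growth versus untreated control, at least three independent experiments. Ratio = resistant-line IC50 / parental-line IC50.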

Series [13] has as its system HepG2. Briefly: Antimitotic activity in human HepG2 cells assessed as inhibition of microtubule formation at 0.2 uM after 24 hrs by DAPI staining-based immmunofluorescence assay. In kind it is functional, cell-based. In a few lines:
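HepG2 cells seeded in 6-well plates and treated with compound. Fixed in 4% paraformaldehyde, permeabilized with 0.5% Triton X-100 in PBS, blocked 30 min in 5% goat serum at room temperature. Stained with monoclonal anti-α-tubulin 1 h at room temperature, then fluorescent secondary antibody, nuclei labelled with DAPI. Viewed by fluorescence microscopy.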

The test system of series [14] is HepG2. Briefly: Cell cycle arrest in human HepG2 cells assessed as accumulation at S phase at 0.5 uM after 24 hrs by flow cytometry (reference value: 23.97%). In kind it is functional.
Series [15] has as its system Mus musculus. Briefly: Toxicity in Balb/c athymic nude mouse xenografted with human HCT116 cells assessed as loss in body weight at 20 to 50 mg/kg, ip administered daily. In kind it is organism-based, HCT-116. Particulars: in vivo. In a few lines:
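Female Balb/C athymic nude mice, 5-6 weeks old, implanted s.c. in the right flank with cells in HBSS. Once tumours reached about 100 mm3, mice were randomized (6 per group) to vehicle, 5-FU 10 mg/kg, or test agent 20 or 50 mg/kg i.p. daily. Body weight was recorded every two days.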

The nature of series [16]: Antiproliferative activity against human doxorubicin-resistant MCF7 cells after 48 hrs by MTT assay. In kind it is functional, cell-based. Particulars: MCF7, 48 h. An outline of the steps: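 MCF-7/ADR (doxorubicin-resistant) and A549/T (taxol-resistant) cells in RPMI-1640 with 10% FBS and penicillin/streptomycin. Log-phase cells at 40,000-50,000 cells/mL exposed to graded concentrations for 48 h. MTT 3 h, DMSO solubilization, absorbance 570 nm. IC50 from percent growth versus untreated control; mean ± SEM of ≥3 independent experiments.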

Series [17] concerns Mus musculus. Briefly: Toxicity in Balb/c athymic nude mouse xenografted with human HCT116 cells assessed as change in feeding and animal behavior at 20 to 50 mg/kg, ip administered daily. In kind it is organism-based, HCT-116. The following applies: in vivo. Background: A xenograft is tissue or cells of one species grown in another, often human tumour cells in immunodeficient mice.

Series [18] relates to HepG2. Briefly: Cell cycle arrest in human HepG2 cells assessed as accumulation at G1 phase at 1 uM after 24 hrs by flow cytometry (reference value: 62.74%). In kind it is functional.
Series [19] relates to HepG2. Briefly: Induction of apoptosis in human HepG2 cells assessed as late apoptotic cells at 1 uM after 24 hrs by annexin V/propidium iodide staining-based flow cytometry (reference value: 3.74%). Format: functional.
In series [20] the test system is HCT-116. Briefly: Induction of apoptosis in human HCT116 cells assessed as early apoptotic cells at 1 uM after 24 hrs by annexin V/propidium iodide staining-based flow cytometry (reference value: 2.83%). Format: functional. An outline of the steps:
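HCT116 cells treated with compound or DMSO for 24 or 48 h, trypsinized, washed twice in PBS and dual-stained with annexin-V and PI. Analysed by flow cytometry: early apoptotic cells scored as annexin-V+/PI−, late apoptotic cells as annexin-V+/PI+.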

Series [21] relates to HCT-116. Briefly: Cell cycle arrest in human HCT116 cells assessed as accumulation at G2/M phase at 1 uM after 24 hrs by flow cytometry (reference value: 20.36%). In kind it is functional.
Series [22] concerns HepG2. Briefly: Cell cycle arrest in human HepG2 cells assessed as accumulation at S phase at 0.2 uM after 24 hrs by flow cytometry (reference value: 23.97%). Format: functional.
For series [23], the system named is HCT-116. Briefly: Induction of apoptosis in human HCT116 cells assessed as late apoptotic cells at 1 uM after 24 hrs by annexin V/propidium iodide staining-based flow cytometry (reference value: 1.71%). In kind it is functional.
The subject of series [24] is HCT-116. Briefly: Induction of apoptosis in human HCT116 cells assessed as viable cells at 0.5 uM after 24 hrs by annexin V/propidium iodide staining-based flow cytometry (reference value: 92%). In kind it is functional. Particulars: HCT-116, 24 h, read-out: Activity.

The source made the active and inactive calls. The calls are words filed in the database; no cut-off is given here.

As usually defined, the IC50 is the concentration at which inhibition is half-maximal. Low values mean greater potency in that assay, high ones weaker potency in that assay.

As for `CCOc1ccc(-c2nc(N)sc2-c2cc(OC)c(OC)c(OC)c2)cc1`, the viability at 0.5 µM was found to be 80.7% in series [1] and 74.5% in [24]. Further, the Activity in series [2] is 7.86%; in [3], 11.2%; in series [4], 10.08%; in [6], 4.17%; in series [8], 29.2%; in series [9] it was 3.69%. For the same compound, the Activity in series [14] is on record as 7.29%; in [15], “Toxic”; in series [17], “Non-toxic”; in [18], 8.69%; in [19] it was 8.34%; in series [20], 17.6%. In addition, the results for the Activity in series [21], in series [22] and in series [23] were 9.22%, 29.88% and 17.1%, respectively. Moreover, the result in series [5], in series [10] and in series [13] was Active. For the same compound, the IC50 was 0.016 µM in series [7], 0.217 µM in series [11] and 0.19 µM in [16]. The “Ratio IC50” value in [12] is recorded as 0.51.
